Reference: ChEMBL document CHEMBL1129264, “Mercaptoacyl dipeptides as orally active dual inhibitors of angiotensin-converting enzyme and neutral endopeptidase” (1996)
Each block holds one compound with its values, some of them ahead of it.

Columns and labels:
Rattus norvegicus [1] = test: Plasma ANF Concentration in the Conscious Rat at a dose of 13.2(po)mg/kg at 0.5 h; assay type: functional
How it was run: (§1)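 Male Sprague-Dawley rats (275-390 g) received femoral artery and vein catheters under ketamine (150 mg/kg)/acepromazine and recovered for 24 h, tethered, before study conscious. ratANF(99-126) was infused at 450 ng/kg/min iv for 5 h. Baseline blood was drawn at 60 min into the infusion, then compound was given po.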

[2] = target: T1, Angiotensin-converting enzyme (Rattus norvegicus) (UniProt P47820); test: Compound was tested for plasma inhibition of Angiotensin I converting enzyme activity in the conscious rat. Expressed as Inhibition of AI pressor response at 6 hr at a dose of 13.2 mg/kg po; assay type: organism-based; parameters: dose 13.2 mg/kg
T1 sequence (whole entry): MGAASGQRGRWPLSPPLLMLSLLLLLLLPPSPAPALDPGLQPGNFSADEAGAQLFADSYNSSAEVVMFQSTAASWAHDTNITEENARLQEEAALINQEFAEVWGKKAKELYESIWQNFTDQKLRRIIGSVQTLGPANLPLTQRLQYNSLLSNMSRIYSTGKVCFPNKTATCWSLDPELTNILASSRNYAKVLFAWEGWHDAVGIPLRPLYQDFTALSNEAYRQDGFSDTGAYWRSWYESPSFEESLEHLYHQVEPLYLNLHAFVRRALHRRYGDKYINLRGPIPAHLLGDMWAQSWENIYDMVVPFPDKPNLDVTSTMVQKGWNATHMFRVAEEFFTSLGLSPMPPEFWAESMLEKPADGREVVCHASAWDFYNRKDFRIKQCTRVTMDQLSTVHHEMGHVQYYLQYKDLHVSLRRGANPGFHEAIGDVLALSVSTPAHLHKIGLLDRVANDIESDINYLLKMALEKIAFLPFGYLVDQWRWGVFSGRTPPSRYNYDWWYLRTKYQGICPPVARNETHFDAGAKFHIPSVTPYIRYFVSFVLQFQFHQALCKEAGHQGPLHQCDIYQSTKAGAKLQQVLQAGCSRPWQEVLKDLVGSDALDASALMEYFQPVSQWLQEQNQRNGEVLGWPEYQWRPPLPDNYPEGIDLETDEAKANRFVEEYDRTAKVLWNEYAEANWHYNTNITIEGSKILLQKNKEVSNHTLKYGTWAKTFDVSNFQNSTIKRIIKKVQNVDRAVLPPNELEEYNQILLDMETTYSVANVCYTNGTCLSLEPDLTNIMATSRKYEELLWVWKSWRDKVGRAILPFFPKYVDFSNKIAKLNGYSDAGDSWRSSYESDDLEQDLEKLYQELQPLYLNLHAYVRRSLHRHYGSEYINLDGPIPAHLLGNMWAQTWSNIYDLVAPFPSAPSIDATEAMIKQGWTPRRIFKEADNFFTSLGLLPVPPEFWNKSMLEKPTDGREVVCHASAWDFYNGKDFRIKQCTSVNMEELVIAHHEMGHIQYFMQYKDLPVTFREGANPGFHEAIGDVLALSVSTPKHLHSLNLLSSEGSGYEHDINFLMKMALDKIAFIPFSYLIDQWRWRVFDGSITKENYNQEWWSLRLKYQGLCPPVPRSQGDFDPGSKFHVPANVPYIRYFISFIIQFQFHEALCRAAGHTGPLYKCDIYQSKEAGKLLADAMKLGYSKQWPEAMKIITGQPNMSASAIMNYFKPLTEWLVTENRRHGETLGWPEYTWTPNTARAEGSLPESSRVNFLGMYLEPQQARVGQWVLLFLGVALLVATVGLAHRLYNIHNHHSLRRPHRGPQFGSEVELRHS
How it was run: (§2)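 Male conscious normotensive Sprague-Dawley rats (275-390 g), prepared under methohexital sodium (75 mg/kg ip) with femoral arterial and venous catheters. The next day, pressor responses to three angiotensin-I challenges (300 ng/kg iv) were recorded. Compound was then given orally and angiotensin-I challenges were repeated at set times. Percent inhibition is relative to the mean of the three baseline responses.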

Rattus norvegicus [3] = test: Plasma ANF Concentration in the Conscious Rat at a dose of 13.2(po)mg/kg at 4 h; assay type: functional; how it was run: as §1
Rattus norvegicus [4] = test: Plasma ANF Concentration in the Conscious Rat at a dose of 13.2(po)mg/kg at 1 h; assay type: functional; how it was run: as §1
Rattus norvegicus [5] = test: Plasma ANF Concentration in the Conscious Rat at a dose of 13.2(po)mg/kg at 2 h; assay type: functional; how it was run: as §1
[6] = target: T1, Angiotensin-converting enzyme (Rattus norvegicus); test: Compound was tested for plasma inhibition of Angiotensin I converting enzyme activity in the conscious rat. Expressed as Inhibition of AI pressor response at 2 hr at a dose of 13.2 mg/kg po; assay type: organism-based; parameters: dose 13.2 mg/kg
How it was run: (§3)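 Male conscious normotensive Sprague-Dawley rats (275-390 g), given femoral arterial and venous catheters under methohexital sodium (75 mg/kg ip) anesthesia. Next day, pressor responses to three angiotensin-I challenges (300 ng/kg iv) recorded by direct arterial pressure. Compound then dosed orally, and AI challenge repeated at set times. Each post-dose response compared with the mean of the three baseline responses, giving % inhibition.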

[7] = target: T1, Angiotensin-converting enzyme (Rattus norvegicus); test: Compound was tested for plasma inhibition of Angiotensin I converting enzyme activity in the conscious rat. Expressed as Inhibition of AI pressor response at 4 hr at a dose of 13.2 mg/kg po; assay type: organism-based; parameters: dose 13.2 mg/kg; how it was run: as §2
[8] = target: T1, Angiotensin-converting enzyme (Rattus norvegicus); test: Compound was tested for plasma inhibition of Angiotensin I converting enzyme activity in the conscious rat. Expressed as Inhibition of AI pressor response at 1 hr at a dose of 13.2 mg/kg po; assay type: organism-based; parameters: dose 13.2 mg/kg; how it was run: as §3
Rattus norvegicus [9] = test: Plasma ANF Concentration in the Conscious Rat at a dose of 13.5(po)mg/kg at 1 h; assay type: functional
How it was run: (§4)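 Male Sprague-Dawley rats (275-390 g), catheterized in femoral artery and vein under ketamine (150 mg/kg)/acepromazine, tethered and recovered 24 h, studied conscious. Continuous iv rat ANF(99-126) infusion at 450 ng/kg/min for 5 h; baseline blood at 60 min, then oral dosing, sampling at 30-240 min.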

Rattus norvegicus [10] = test: Plasma ANF Concentration in the Conscious Rat at a dose of 13.5(po)mg/kg at 4 h; assay type: functional; how it was run: as §4
[11] = target: T1, Angiotensin-converting enzyme (Rattus norvegicus); test: Compound was tested for plasma inhibition of Angiotensin I converting enzyme activity in the conscious rat. Expressed as Inhibition of AI pressor response at 6 hr at a dose of 13.5 mg/kg po; assay type: organism-based; parameters: dose 13.5 mg/kg; how it was run: as §2
[12] = target: T1, Angiotensin-converting enzyme (Rattus norvegicus); test: Compound was tested for plasma inhibition of Angiotensin I converting enzyme activity in the conscious rat. Expressed as Inhibition of AI pressor response at 1 hr at a dose of 13.5 mg/kg po; assay type: organism-based; parameters: dose 13.5 mg/kg; how it was run: as §3
[13] = target: T1, Angiotensin-converting enzyme (Rattus norvegicus); test: Compound was tested for plasma inhibition of Angiotensin I converting enzyme activity in the conscious rat. Expressed as Inhibition of AI pressor response at 4 hr at a dose of 13.5 mg/kg po; assay type: organism-based; parameters: dose 13.5 mg/kg; how it was run: as §2
[14] = target: T1, Angiotensin-converting enzyme (Rattus norvegicus); test: Compound was tested for plasma inhibition of Angiotensin I converting enzyme activity in the conscious rat. Expressed as Inhibition of AI pressor response at 2 hr at a dose of 13.5 mg/kg po; assay type: organism-based; parameters: dose 13.5 mg/kg; how it was run: as §3
Rattus norvegicus [15] = test: Plasma ANF Concentration in the Conscious Rat at a dose of 13.5(po)mg/kg at 2 h; assay type: functional; how it was run: as §4
Rattus norvegicus [16] = test: Plasma ANF Concentration in the Conscious Rat at a dose of 13.5(po)mg/kg at 0.5 h; assay type: functional; how it was run: as §4
Rattus norvegicus [17] = test: Plasma ANF Concentration in the Conscious Rat at a dose of 13.1(po)mg/kg at 0.5 h; assay type: functional; how it was run: as §1
Rattus norvegicus [18] = test: Plasma ANF Concentration in the Conscious Rat at a dose of 13.1(po)mg/kg at 2 h; assay type: functional; how it was run: as §1
[19] = target: T1, Angiotensin-converting enzyme (Rattus norvegicus); test: Compound was tested for plasma inhibition of Angiotensin I converting enzyme activity in the conscious rat. Expressed as Inhibition of AI pressor response at 1 hr at a dose of 13.1 mg/kg po; assay type: organism-based; parameters: dose 13.1 mg/kg; how it was run: as §3
Rattus norvegicus [20] = test: Plasma ANF Concentration in the Conscious Rat at a dose of 13.1(po)mg/kg at 4 h; assay type: functional; how it was run: as §1
Rattus norvegicus [21] = test: Plasma ANF Concentration in the Conscious Rat at a dose of 13.1(po)mg/kg at 1 h; assay type: functional; how it was run: as §1
[22] = target: T1, Angiotensin-converting enzyme (Rattus norvegicus); test: Compound was tested for plasma inhibition of Angiotensin I converting enzyme activity in the conscious rat. Expressed as Inhibition of AI pressor response at 6 hr at a dose of 13.1 mg/kg po; assay type: organism-based; parameters: dose 13.1 mg/kg; how it was run: as §2
[23] = target: T1, Angiotensin-converting enzyme (Rattus norvegicus); test: Compound was tested for plasma inhibition of Angiotensin I converting enzyme activity in the conscious rat. Expressed as Inhibition of AI pressor response at 2 hr at a dose of 13.1 mg/kg po; assay type: organism-based; parameters: dose 13.1 mg/kg; how it was run: as §3
[24] = target: T1, Angiotensin-converting enzyme (Rattus norvegicus); test: Compound was tested for plasma inhibition of Angiotensin I converting enzyme activity in the conscious rat. Expressed as Inhibition of AI pressor response at 4 hr at a dose of 13.1 mg/kg po; assay type: organism-based; parameters: dose 13.1 mg/kg; how it was run: as §2

inhibition [2]: 63% | inhibition [6]: 97% | inhibition [7]: 87% | inhibition [8]: 99%
Structure (SMILES): COc1ccc(C[C@H](NC(=O)C2(NC(=O)[C@H](SC(C)=O)C(C)C)CCCC2)C(=O)OCc2cccnc2)cc1
Control (Rattus norvegicus [1]): 223% | Control (Rattus norvegicus [3]): 332% | Control (Rattus norvegicus [4]): 267% | Control (Rattus norvegicus [5]): 260%

inhibition [11]: 61% | inhibition [12]: 79% | inhibition [13]: 70% | inhibition [14]: 79%
Structure (SMILES): CCOC(=O)[C@H](Cc1ccc(OC(=O)COC)cc1)NC(=O)C1(NC(=O)[C@H](SC(C)=O)C(C)C)CCCC1
Control (Rattus norvegicus [9]): 263% | Control (Rattus norvegicus [10]): 223% | Control (Rattus norvegicus [15]): 252% | Control (Rattus norvegicus [16]): 203%

inhibition [19]: 85% | inhibition [22]: 64% | inhibition [23]: 84% | inhibition [24]: 81%
Structure (SMILES): COc1ccc(C[C@H](NC(=O)C2(NC(=O)[C@H](SC(C)=O)C(C)C)CCCC2)C(=O)OCc2ccccc2)cc1
Control (Rattus norvegicus [17]): 107% | Control (Rattus norvegicus [18]): 143% | Control (Rattus norvegicus [20]): 181% | Control (Rattus norvegicus [21]): 111%
